Compound activity (PubChem)
beta cell repl – inducers of beta-cell replication in MIN6 cells; proliferation, % at 10 µM; 330,000 compounds, 0.29% hits; MIN6 cells proliferation, ATPlite luminescence, 48 h; cells starved in 0.2% serum; 100% = growth in 10% serum;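 active = compounds whose signal lies at least 3.5 SD above the mean of all wells on their plate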;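 also: 0% = DMSO-treated cells in low-serum medium and 100% = 10% serum control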
HKDC1 inhibitor – HKDC1 (human) hexokinase inhibition. Q2TB90. recombinant HKDC1, G6PDH/diaphorase resazurin coupled fluorescence. inhibition, % at 20 µM. 340,000 compounds, 0.16% hits. AID 493160;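 active = inhibition above about 35% when tested at 20 µM, limit read from the data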;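 also: plate controls were DMSO wells with enzyme for no effect and DMSO wells lacking enzyme for full effect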
Target sequence (Q2TB90 whole entry, looked up): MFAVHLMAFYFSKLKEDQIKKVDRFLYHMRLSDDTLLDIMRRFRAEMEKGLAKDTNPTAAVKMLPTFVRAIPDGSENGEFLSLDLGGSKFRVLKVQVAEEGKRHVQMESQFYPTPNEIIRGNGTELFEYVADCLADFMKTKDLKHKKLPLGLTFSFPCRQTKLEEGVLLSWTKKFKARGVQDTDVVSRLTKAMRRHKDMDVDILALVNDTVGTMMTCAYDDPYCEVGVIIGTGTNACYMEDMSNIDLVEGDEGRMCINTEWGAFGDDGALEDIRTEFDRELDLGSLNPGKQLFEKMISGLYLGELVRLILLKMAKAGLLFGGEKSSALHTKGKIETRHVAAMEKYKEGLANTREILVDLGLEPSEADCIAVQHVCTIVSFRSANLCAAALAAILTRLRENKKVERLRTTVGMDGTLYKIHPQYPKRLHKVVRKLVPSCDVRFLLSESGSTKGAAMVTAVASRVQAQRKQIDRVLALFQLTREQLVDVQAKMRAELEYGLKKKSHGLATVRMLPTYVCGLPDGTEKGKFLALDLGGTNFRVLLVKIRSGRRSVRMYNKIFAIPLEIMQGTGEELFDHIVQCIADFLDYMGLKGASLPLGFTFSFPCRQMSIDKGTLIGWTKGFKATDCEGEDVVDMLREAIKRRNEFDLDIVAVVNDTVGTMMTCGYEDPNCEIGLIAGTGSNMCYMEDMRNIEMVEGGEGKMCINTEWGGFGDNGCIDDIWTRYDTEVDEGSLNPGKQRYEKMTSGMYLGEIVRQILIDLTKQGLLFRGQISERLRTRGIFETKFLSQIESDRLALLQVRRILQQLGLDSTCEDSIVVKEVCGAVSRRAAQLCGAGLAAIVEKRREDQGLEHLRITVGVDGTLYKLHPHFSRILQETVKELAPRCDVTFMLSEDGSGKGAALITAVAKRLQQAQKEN
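Test system: recombinant HKDC1 (HK5) hexokinase enzyme, produced in-house; Amount: enzyme 5 µg/mL final; Buffer or medium: Tris pH 8.0 buffer with MgCl2, Tween-20, BSA, BME; Reagent: glucose and ATP substrates; Doses: 20 µM test compound, 1% DMSO; Incubation: 90 min reaction incubation at room temperature, dark; Detection: resorufin fluorescence at 613 nm.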
PvdQ acylase – P. aeruginosa PvdQ acylase inhibition. AID 488965. purified PvdQ acylase, fluorescence plate reader. inhibition, % at 10 µM. 340,000 compounds, 0.063% hits; in the data active = inhibition above about 30%, passing the limit was not always enough;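 also: 0% = vehicle neutral wells and 100% = reference inhibitor wells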
ATG4B inhibitor – ATG4B (human) cysteine protease inhibition; inhibition, % at 8.33 µM; ATG4B cleavage of LC3-PLA2, NBD-HPC fluorescence, 1 h; Q9Y4P1; 340,000 compounds, 0.51% hits; in the data active = inhibition above about 40%
IMP-1 inh – inhibitors of Pseudomonas aeruginosa IMP-1 metallo-beta-lactamase | AID 1556 | 290,000 compounds, 0.45% hits | purified IMP-1, nitrocefin hydrolysis, epi-absorbance fluorescence | inhibition, % at 5.6 µM;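 active = inhibition above the mean plus 3 SD of all compounds in the same screening run, cut at about 4.5% in these data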;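 also: 0% = IMP-1 with DMSO and 100% = DMSO wells lacking enzyme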
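Material – recombinant IMP-1 enzyme, purified · Amount – IMP-1 0.2 nM before substrate addition · Medium – HEPES buffer pH 7.1 with ZnSO4 and Brij 35 · Timing – 25 °C, 15 min preincubation, 25 min reaction · Measured by – plate fluorescence quenching by hydrolysis product, ex 480/em 530 nm · Read-out – percent enzyme inhibition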
VIM-2 inhibitor – inhibitors of Pseudomonas aeruginosa VIM-2 metallo-beta-lactamase; 290,000 compounds, 0.89% hits; purified VIM-2, nitrocefin hydrolysis, epi-absorbance fluorescence; AID 1527; inhibition, % at 5.6 µM;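 active = inhibition above the mean of all tested compounds plus 3 SD, cutoff set per screening run, cut at about 7.5% in these data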;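 also: red hydrolysis product quenches plate fluorescence so inhibitors raise well fluorescence; 0% = enzyme with DMSO and 100% = DMSO without enzyme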
Active calls of the source: *; . = no result shown. An excerpt weighted towards active compounds, which were near 2% of everything screened.

SMILES	beta cell repl	HKDC1 inhibitor	PvdQ acylase	ATG4B inhibitor	IMP-1 inh	VIM-2 inhibitor
O=C(NC(=S)Nc1ccccc1N1CCOCC1)c1ccc(-c2ccccc2F)o1	-4	-2	5	-6	-3	-2
CS(=O)(=O)NCCNc1cc(Cl)ccc1[N+](=O)[O-]	-2	-10	1	2	-3	-2
OCCC1CN(Cc2c(F)cccc2Cl)CCN1C1CCCCC1 (stereo not drawn)	0	-5	-2	22	-3	-4
CCc1ccc(CNC(=O)CCCn2c(=O)c3cccn3c3cccnc32)cc1	0	6	7	-2	-4	-1
NS(=O)(=O)c1ccc(CCNC(=O)CCS(=O)(=O)c2ccc(Br)cc2)cc1	-1	1	-13	-3	7.8*	-1
Cc1nc(N)ncc1C(=O)Nc1ccccc1	1	-8	-15	-4	-2	-4
O=C(Cc1ccccc1)Nc1ccc(NC(=O)c2ccccc2)c(Cl)c1	-1	-5	-9	-5	-1	0
Cc1ccc(NC(=O)CCc2c(C)nc3ncnn3c2C)nc1	-3	-2	-12	11	5.2*	1
CCCCOc1ccccc1NC(=O)CSc1nnnn1C(C)(C)C	-3	2	4	3	-1	-3
CC(=O)Oc1ccc(Cn2cnc3cc4ccccc4cc32)cc1	-4	9	3	-11	5.5*	0
CCOc1cc(C(=O)OCC(=O)N(C)c2ccccc2)cc(OCC)c1OCC	0	-5	9	12	12*	0
O=C(O)Cn1nc2c3c(cccc3c1=O)-c1ccccc1-2	0	-1	8	-1	-4	7.8*
COC(=O)COc1ccc(C2Nc3c(Cl)ccc(C(=O)O)c3C3C=CCC32)cc1 (stereo not drawn)	-1	-2	-19	-1	12*	-2
C=CCNC(=O)CSc1nnc(-c2ccccc2Cl)n1-c1c(C)n(C)n(-c2ccccc2)c1=O	0	-7	-10	2	-6	2
COc1ccc(C(=O)N/N=C\c2coc3ccc(C)cc3c2=O)cc1	-1	4	-2	2	8.7*	-2
O=C(CN(CCc1ccccc1)Cc1ccccc1)Oc1ccccc1P(=O)(O)O	-3	-1	0	3	0	11*
COc1cc(/C=C2/SC(=S)N(Cc3ccccc3)C2=O)ccc1O	-4	1	5	12	4.7*	3
Cc1c(-c2ccccc2)nc(N)c(C#N)c1-c1ccco1	0	-1	-7	-5	-2	-2
COc1cccc2sc3ccc(NCCC4CCCN4C)cc3c(=O)c12 (stereo not drawn)	1	7	-8	-4	-1	8.4*
COCCN(C(=O)Nc1ccc(OC)cc1)c1nc2ccccc2s1	-3	-1	3	-5	-2	0
CCCN1CCc2c(sc(NC(=O)c3ccc(S(=O)(=O)N(C)c4ccccc4)cc3)c2C(=O)NC)C1	-6	5	-6	-1	9.6*	5
Cc1cc(OCC(F)(F)C(F)(F)C(F)(F)C(F)(F)C(F)(F)C(F)F)nc(N)n1	5	3	2	1	-1	-3
OCCSc1nc(-c2cccnc2)nc2ccccc12	1	3	1	-19	-2	7.7*
CC1(C)Cc2c(C#N)c(N)sc(=S)c2CS1	-3	15	-12	-5	6.4*	1
CC1CCCN(CCCNC(=O)C2CC(=O)N(c3ccc(F)c(Cl)c3)C2)C1 (stereo not drawn)	0	-5	3	3	5.8*	2
SMILES	beta cell repl	HKDC1 inhibitor	PvdQ acylase	ATG4B inhibitor	IMP-1 inh	VIM-2 inhibitor
Cc1ccc(C(=O)O)cc1-c1ccc(/C=C2\SC(=O)N(CC(=O)Nc3ccccc3)C2=O)o1	-4	12	-8	38	1	1
Cc1cc2[nH]c3c(c[n+](C)c4ccccc34)c2cc1C	-6	-1	-20	8	11*	6
O=C(CCN1C(=O)/C(=C/c2ccccc2Cl)SC1=S)NC1CCCC1	-4	-5	-18	-6	0	2
CCN1CCN(c2c(/C=C3\SC(=S)N(Cc4ccco4)C3=O)c(C)c(C#N)c(=O)n2C)CC1	-6	14	-5	-7	6.4*	1
CCCCN(CC)CCNC(=O)c1cc2c(=O)[nH]c3ccccc3c2n1C	1	0	-18	-9	-1	6
CCC1(N(C(C)=O)c2ccc(OC)cc2)C(=O)c2ccccc2C1=O	-4	-12	-5	-5	21*	0
